In general, IC50 refers to the concentration that inhibits the measured activity by half. The low end stands for inhibition by little substance, the high end for a need for much substance.

Consider three compounds from BindingDB's records for doi:10.1128/AAC.00669-08 (Tibotec, 2008).

For assay [1], the target named is T1, DNA polymerase subunit gamma-1 (Homo sapiens, UniProt P54098).
T1 sequence (P54098 whole entry): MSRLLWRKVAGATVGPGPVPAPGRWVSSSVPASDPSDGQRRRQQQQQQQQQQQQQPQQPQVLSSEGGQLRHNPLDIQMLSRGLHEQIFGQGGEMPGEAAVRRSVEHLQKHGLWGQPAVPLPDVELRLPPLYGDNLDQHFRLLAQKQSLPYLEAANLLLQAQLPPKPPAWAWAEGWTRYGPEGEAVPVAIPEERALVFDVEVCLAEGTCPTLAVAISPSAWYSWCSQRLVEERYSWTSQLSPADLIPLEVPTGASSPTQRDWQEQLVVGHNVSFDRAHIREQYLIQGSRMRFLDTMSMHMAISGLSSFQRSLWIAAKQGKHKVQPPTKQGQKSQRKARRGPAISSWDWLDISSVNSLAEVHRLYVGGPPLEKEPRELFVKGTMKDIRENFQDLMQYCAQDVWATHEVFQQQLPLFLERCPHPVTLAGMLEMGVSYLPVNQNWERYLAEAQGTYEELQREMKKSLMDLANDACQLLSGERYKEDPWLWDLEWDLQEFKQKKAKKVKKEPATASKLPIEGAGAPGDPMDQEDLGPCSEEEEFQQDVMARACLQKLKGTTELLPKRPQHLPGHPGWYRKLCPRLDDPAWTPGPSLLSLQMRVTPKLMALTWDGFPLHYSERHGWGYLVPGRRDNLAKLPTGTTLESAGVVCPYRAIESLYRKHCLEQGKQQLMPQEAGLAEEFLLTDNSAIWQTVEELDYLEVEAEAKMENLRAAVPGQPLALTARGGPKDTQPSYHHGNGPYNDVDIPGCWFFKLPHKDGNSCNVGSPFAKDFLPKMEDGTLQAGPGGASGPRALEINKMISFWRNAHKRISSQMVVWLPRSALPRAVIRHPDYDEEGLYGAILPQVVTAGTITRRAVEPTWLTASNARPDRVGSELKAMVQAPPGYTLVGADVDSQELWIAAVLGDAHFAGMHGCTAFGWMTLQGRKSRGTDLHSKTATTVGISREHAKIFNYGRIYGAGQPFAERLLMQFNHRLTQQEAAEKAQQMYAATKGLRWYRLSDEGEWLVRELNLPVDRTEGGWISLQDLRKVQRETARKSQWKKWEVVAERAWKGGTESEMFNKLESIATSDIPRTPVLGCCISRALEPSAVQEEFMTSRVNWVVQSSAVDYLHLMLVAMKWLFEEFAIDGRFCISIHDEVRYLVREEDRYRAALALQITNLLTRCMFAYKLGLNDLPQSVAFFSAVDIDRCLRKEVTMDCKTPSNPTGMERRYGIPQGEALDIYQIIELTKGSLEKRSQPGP
The assay is described as follows: Inhibition of human DNA polymerase gamma. The procedure, abridged:
(§1)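 Each enzyme–compound pair was tested in duplicate over 0.8 to 100 μM, with 100 μM as the highest dose. Each run included a no-inhibitor control, a solvent dilution (0.016 to 2% DMSO) and the relevant reference inhibitor. Percent inhibition at 100 μM was recorded for polymerase γ.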

In a further assay the target is DNA polymerase beta (Homo sapiens, UniProt P06746). As to the kind of experiment: Inhibition of human DNA polymerase beta. Summed up:
as §1

For assay [2], the target named is T2, DNA polymerase alpha catalytic subunit (Homo sapiens, UniProt P09884).
T2 sequence (P09884 whole entry): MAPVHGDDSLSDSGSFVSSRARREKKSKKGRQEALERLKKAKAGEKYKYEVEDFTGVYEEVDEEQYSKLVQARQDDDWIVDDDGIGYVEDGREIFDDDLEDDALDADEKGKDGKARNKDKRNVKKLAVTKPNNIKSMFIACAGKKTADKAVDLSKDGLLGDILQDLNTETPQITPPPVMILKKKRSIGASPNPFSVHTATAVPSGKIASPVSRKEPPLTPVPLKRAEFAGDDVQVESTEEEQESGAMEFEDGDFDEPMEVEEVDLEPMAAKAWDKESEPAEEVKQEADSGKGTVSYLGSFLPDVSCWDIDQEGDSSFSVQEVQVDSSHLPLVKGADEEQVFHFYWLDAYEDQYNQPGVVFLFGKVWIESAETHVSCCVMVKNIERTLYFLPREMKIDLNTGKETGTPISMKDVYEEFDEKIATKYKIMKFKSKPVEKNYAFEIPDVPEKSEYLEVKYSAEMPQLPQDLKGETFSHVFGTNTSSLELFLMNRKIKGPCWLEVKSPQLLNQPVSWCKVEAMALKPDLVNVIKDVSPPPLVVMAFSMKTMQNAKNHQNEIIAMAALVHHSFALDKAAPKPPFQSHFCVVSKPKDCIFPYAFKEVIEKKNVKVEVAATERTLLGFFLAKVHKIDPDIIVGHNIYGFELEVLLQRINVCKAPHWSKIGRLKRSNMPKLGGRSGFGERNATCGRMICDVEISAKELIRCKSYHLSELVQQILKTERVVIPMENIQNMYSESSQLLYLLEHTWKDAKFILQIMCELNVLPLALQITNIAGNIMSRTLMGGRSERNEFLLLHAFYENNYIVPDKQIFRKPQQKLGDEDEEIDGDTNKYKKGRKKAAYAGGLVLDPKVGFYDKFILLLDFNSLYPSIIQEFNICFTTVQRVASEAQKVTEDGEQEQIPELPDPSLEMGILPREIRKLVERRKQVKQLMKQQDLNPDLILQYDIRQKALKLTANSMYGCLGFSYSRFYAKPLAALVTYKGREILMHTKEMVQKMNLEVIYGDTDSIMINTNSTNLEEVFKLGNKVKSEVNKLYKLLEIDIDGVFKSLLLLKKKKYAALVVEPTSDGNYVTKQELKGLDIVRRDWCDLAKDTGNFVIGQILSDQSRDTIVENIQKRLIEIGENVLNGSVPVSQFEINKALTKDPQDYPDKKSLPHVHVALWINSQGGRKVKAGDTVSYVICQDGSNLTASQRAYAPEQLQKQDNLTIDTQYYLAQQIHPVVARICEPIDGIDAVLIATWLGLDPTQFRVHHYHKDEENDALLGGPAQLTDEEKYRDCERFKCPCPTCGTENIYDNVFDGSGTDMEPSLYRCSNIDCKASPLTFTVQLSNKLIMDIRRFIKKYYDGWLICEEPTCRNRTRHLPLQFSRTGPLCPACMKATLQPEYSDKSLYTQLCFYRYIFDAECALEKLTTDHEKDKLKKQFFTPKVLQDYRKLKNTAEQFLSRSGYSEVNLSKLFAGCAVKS
The assay is described as follows: Inhibition of human DNA polymerase alpha. Summed up: as §1

Assay [3] deals with T3, Translocator protein (Homo sapiens, UniProt P30536). The assay is described as follows: (§2) Inhibition of peripheral benzodiazepine BZD receptor by radioligand binding assay. Summed up:
(§3)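 Radioligand binding assays for the GABA-A central BZD receptor and the peripheral BZD receptor were run as a single experiment in duplicate.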

Assay [4] concerns the target T3, Translocator protein. The assay is described as §2. The procedure, abridged:
as §3
The source holds these as a separate data set.

T3 sequence (P30536 whole entry): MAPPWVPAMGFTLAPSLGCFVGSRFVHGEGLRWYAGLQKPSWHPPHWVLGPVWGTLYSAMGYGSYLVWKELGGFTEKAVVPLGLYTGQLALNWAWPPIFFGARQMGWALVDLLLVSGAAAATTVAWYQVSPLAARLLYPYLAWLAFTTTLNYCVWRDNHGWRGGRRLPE

Consider `CC(=O)N1c2ccccc2N=C2CC(C)(C)CC(=O)C2C1c1ccc(Cl)cc1Cl` (stereo not drawn) [10-acetyl-11-(2,4-dichlorophenyl)-3,3-dimethyl-2,3,4,5,10,11-hexahydro-1H-dibenzo[b,e][1,4]diazepin-1-one], for which the IC50 (in assay [1]; on DNA polymerase beta; in assay [2]) was greater than 100 µM in each case.

On to `COc1ccc(C2C3C(=O)CC(C)(C)CC3=Nc3ccccc3N2C(C)=O)cc1OCc1ccccc1` (stereo not drawn) [10-acetyl-11-(3-(benzyloxy)-4-methoxyphenyl)-3,3-dimethyl-2,3,4,5,10,11-hexahydro-1H-dibenzo[b,e][1,4]diazepin-1-one], for which the concentration for half-maximal inhibition (IC50) (in assay [1]; against DNA polymerase beta; in assay [2]) was greater than 100 µM in each case.

As to `CC(=O)N1c2cccc(O)c2N=C2CC(C)(C)CC(=O)C2C1c1ccc(OCc2ccccc2)cc1Cl` (stereo not drawn) [10-acetyl-11-(4-(benzyloxy)-2-chlorophenyl)-6-hydroxy-3,3-dimethyl-2,3,4,5,10,11-hexahydro-1H-dibenzo[b,e][1,4]diazepin-1-one], the half-maximal inhibitory concentration (IC50) at Translocator protein [3] and at Translocator protein [4] was greater than 30 µM each time.
